We go through 8 compounds from ChEMBL document CHEMBL1131139, “Synthesis and antibacterial activity of ketolides (6-O-methyl-3-oxoerythromycin derivatives): a new class of antibacterials highly potent against macrolide-resistant and -susceptible respiratory pathogens” (1998).

Each structure is given as a SMILES string. In brackets after ≈: the same amount, converted by molar mass.

Common to all, as to type: functional
The test system of assay [1] is Staphylococcus aureus. Description: In vitro inhibitory activity against Staphylococcus aureus (EryRi 011GO25i). The essentials: (§1)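 Two-fold agar dilution on Mueller-Hinton agar (pH 7.4). Inoculum from overnight plate cultures suspended in Mueller-Hinton broth, adjusted to 10^9 CFU/mL, diluted 1:200 and spotted by multipoint inoculator at about 10^4 CFU/spot. Plates incubated 37 °C for 20 h. MIC taken as lowest concentration with no visible growth.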

In assay [2] the test system is Streptococcus pneumoniae. The assay is described as follows: In vitro inhibitory activity against Streptococcus pneumoniae (EryRi 030SJ5i). The essentials:
as §1

Assay [3] concerns Staphylococcus aureus. The assay is described as follows: In vitro inhibitory activity against Staphylococcus aureus (011UC4). A digest of the protocol: as §1
Assay [4] concerns Staphylococcus epidermidis. The assay is described as follows: In vitro inhibitory activity against Staphylococcus epidermidis (EryRi 012GO11i). The essentials: as §1
For another assay, the system named is Streptococcus pyogenes. Description: In vitro inhibitory activity against Streptococcus pyogenes (02A1UC1). The essentials:
as §1

For assay [5], the system named is Streptococcus pneumoniae. The assay is described as follows: In vitro inhibitory activity against Streptococcus pneumoniae (032UC1). A digest of the protocol:
as §1

For assay [6], the system named is Haemophilus influenzae. The assay is described as follows: In vitro inhibitory activity against Haemophilus influenzae (351HT3). A digest of the protocol:
as §1

For a further assay, the system named is Escherichia coli. The assay is described as follows: In vitro inhibitory activity against Escherichia coli (250 UC5). A digest of the protocol:
as §1

The subject of assay [7] is Haemophilus influenzae. The assay is described as follows: In vitro inhibitory activity against Haemophilus influenzae (351CB12). A digest of the protocol:
as §1

In assay [8] the test system is Staphylococcus aureus. Description: In vitro inhibitory activity against Staphylococcus aureus (EryRc 011CB20). A digest of the protocol: as §1
For assay [9], the system named is Streptococcus pneumoniae. The assay is described as follows: In vitro inhibitory activity against Streptococcus pneumoniae (EryRc 030SJ1). The essentials:
as §1

Regarding `CC[C@H]1OC(=O)[C@H](C)C(=O)[C@H](C)[C@@H](O[C@@H]2O[C@H](C)C[C@H](N(C)C)[C@H]2O)[C@](C)(OC)C[C@@H](C)/C(=N\OCc2ccccc2)[C@H](C)[C@@H](O)[C@]1(C)O`, the MIC worked out at 40 µg/mL (≈ 57.7 µM) in the assay on Staphylococcus aureus [1]; 40 µg/mL (≈ 57.7 µM) against Streptococcus pneumoniae [2]; 2.5 µg/mL (≈ 3.61 µM) with Staphylococcus aureus [3]; 40 µg/mL (≈ 57.7 µM) in assay [4]; 0.6 µg/mL (≈ 0.866 µM) in the assay with Streptococcus pyogenes; 0.3 µg/mL (≈ 0.433 µM) against Streptococcus pneumoniae [5]. For the same compound, the MIC in the assay on Haemophilus influenzae [6], against Escherichia coli, with Haemophilus influenzae [7], against Staphylococcus aureus [8] and against Streptococcus pneumoniae [9] was 40 µg/mL (≈ 57.7 µM) each time.
Turning to `CC[C@H]1OC(=O)[C@H](C)C(=O)[C@H](C)[C@@H](O[C@@H]2O[C@H](C)C[C@H](N(C)C)[C@H]2O)[C@](C)(OC)C[C@@H](C)C(=O)[C@H](C)[C@H]2N(NCCCc3cccc(Cl)c3)C(=O)O[C@]12C`, the MIC against Staphylococcus aureus [1] amounted to 0.08 µg/mL (≈ 0.103 µM); against Streptococcus pneumoniae [2], 0.08 µg/mL (≈ 0.103 µM); in the assay on Staphylococcus aureus [3] it was 0.04 µg/mL (≈ 0.0513 µM); in [4] it was 0.04 µg/mL (≈ 0.0513 µM); in the assay on Streptococcus pyogenes, 0.02 µg/mL (≈ 0.0256 µM); in the assay on Streptococcus pneumoniae [5] it was 0.02 µg/mL (≈ 0.0256 µM). Also, the MIC against Haemophilus influenzae [6] was determined as 1.2 µg/mL (≈ 1.54 µM); in the assay with Escherichia coli, 40 µg/mL (≈ 51.3 µM); against Haemophilus influenzae [7], 2.5 µg/mL (≈ 3.2 µM); against Staphylococcus aureus [8], 40 µg/mL (≈ 51.3 µM); in the assay on Streptococcus pneumoniae [9] it was 2.5 µg/mL (≈ 3.2 µM).
On to `CC[C@H]1OC(=O)[C@H](C)C(=O)[C@H](C)[C@@H](O[C@@H]2O[C@H](C)C[C@H](N(C)C)[C@H]2O)[C@](C)(OC)C[C@@H](C)/C(=N\OCCNCCN(C)C)[C@H](C)[C@@H](O)[C@]1(C)O`, for which the MIC stood at 5 µg/mL (≈ 6.97 µM) against Staphylococcus aureus [1]; 10 µg/mL (≈ 13.9 µM) in the assay with Streptococcus pneumoniae [2]; 0.6 µg/mL (≈ 0.837 µM) in the assay on Staphylococcus aureus [3]; 1.2 µg/mL (≈ 1.67 µM) in assay [4]; 0.15 µg/mL (≈ 0.209 µM) against Streptococcus pyogenes; 0.15 µg/mL (≈ 0.209 µM) against Streptococcus pneumoniae [5]. For the same compound, the MIC against Haemophilus influenzae [6] came out at 40 µg/mL (≈ 55.8 µM); in the assay on Escherichia coli it was 40 µg/mL (≈ 55.8 µM); against Haemophilus influenzae [7], 20 µg/mL (≈ 27.9 µM); with Staphylococcus aureus [8], 40 µg/mL (≈ 55.8 µM); with Streptococcus pneumoniae [9], 40 µg/mL (≈ 55.8 µM).
`CC[C@H]1OC(=O)[C@H](C)C(=O)[C@H](C)[C@@H](O[C@@H]2O[C@H](C)C[C@H](N(C)C)[C@H]2O)[C@](C)(OC)C[C@@H](C)/C(=N\OCCN2CCC2)[C@H](C)[C@@H](O)[C@]1(C)O`: the MIC in the assay on Staphylococcus aureus [1] worked out at 2.5 µg/mL (≈ 3.64 µM); with Streptococcus pneumoniae [2], 2.5 µg/mL (≈ 3.64 µM); against Staphylococcus aureus [3], 0.6 µg/mL (≈ 0.875 µM); in [4] it was 5 µg/mL (≈ 7.29 µM); with Streptococcus pyogenes it was 0.04 µg/mL (≈ 0.0583 µM); against Streptococcus pneumoniae [5], 20 µg/mL (≈ 29.2 µM). Besides, the MIC against Haemophilus influenzae [6] came out at 40 µg/mL (≈ 58.3 µM); with Escherichia coli, 40 µg/mL (≈ 58.3 µM); against Haemophilus influenzae [7], 10 µg/mL (≈ 14.6 µM); against Staphylococcus aureus [8] it was 40 µg/mL (≈ 58.3 µM); with Streptococcus pneumoniae [9], 0.3 µg/mL (≈ 0.437 µM).
For `CC[C@H]1OC(=O)[C@H](C)C(=O)[C@H](C)[C@@H](O[C@@H]2O[C@H](C)C[C@H](N(C)C)[C@H]2O)[C@](C)(OC)C[C@@H](C)/C(=N\O)[C@H](C)[C@@H](O)[C@]1(C)O`, the MIC came to 1.2 µg/mL (≈ 1.99 µM) in the assay with Staphylococcus aureus [1]; 40 µg/mL (≈ 66.4 µM) in the assay with Streptococcus pneumoniae [2]; 0.3 µg/mL (≈ 0.498 µM) against Staphylococcus aureus [3]; 0.6 µg/mL (≈ 0.995 µM) in [4]; 0.15 µg/mL (≈ 0.249 µM) with Streptococcus pyogenes; 0.08 µg/mL (≈ 0.133 µM) with Streptococcus pneumoniae [5]. The MIC against Haemophilus influenzae [6] stood at 20 µg/mL (≈ 33.2 µM); against Escherichia coli, 40 µg/mL (≈ 66.4 µM); with Haemophilus influenzae [7], 1.2 µg/mL (≈ 1.99 µM); in the assay on Staphylococcus aureus [8], 40 µg/mL (≈ 66.4 µM); in the assay on Streptococcus pneumoniae [9] it was 40 µg/mL (≈ 66.4 µM).
For the compound `CC[C@H]1OC(=O)[C@H](C)C(=O)[C@H](C)[C@@H](O[C@@H]2O[C@H](C)C[C@H](N(C)C)[C@H]2O)[C@](C)(OC)C[C@@H](C)/C(=N\OC2CCCN(CCCc3ccc(O)cc3)C2)[C@H](C)[C@@H](O)[C@]1(C)O` (stereo partly drawn), the MIC in the assay with Staphylococcus aureus [1] is 0.6 µg/mL (≈ 0.732 µM); in the assay with Streptococcus pneumoniae [2] it was 0.15 µg/mL (≈ 0.183 µM); against Staphylococcus aureus [3] it was 0.08 µg/mL (≈ 0.0976 µM); in [4], 0.3 µg/mL (≈ 0.366 µM); with Streptococcus pyogenes, 0.04 µg/mL (≈ 0.0488 µM); against Streptococcus pneumoniae [5], 0.02 µg/mL (≈ 0.0244 µM). Besides, the MIC with Haemophilus influenzae [6] was found to be 5 µg/mL (≈ 6.1 µM); with Escherichia coli it was 40 µg/mL (≈ 48.8 µM); against Haemophilus influenzae [7], 1.2 µg/mL (≈ 1.46 µM); against Staphylococcus aureus [8], 40 µg/mL (≈ 48.8 µM); against Streptococcus pneumoniae [9], 0.6 µg/mL (≈ 0.732 µM).
Turning to `CC[C@H]1OC(=O)[C@H](C)C(=O)[C@H](C)[C@@H](O[C@@H]2O[C@H](C)C[C@H](N(C)C)[C@H]2O)[C@](C)(OC)C[C@@H](C)C(=O)[C@H](C)[C@H]2N(CCCCc3cccc(Cl)c3)C(=O)O[C@]12C`, the MIC in the assay with Staphylococcus aureus [1] was found to be 0.6 µg/mL (≈ 0.77 µM); in the assay on Streptococcus pneumoniae [2] it was 0.08 µg/mL (≈ 0.103 µM); with Staphylococcus aureus [3] it was 0.04 µg/mL (≈ 0.0513 µM); in assay [4] it was 0.15 µg/mL (≈ 0.192 µM); against Streptococcus pyogenes, 0.02 µg/mL (≈ 0.0257 µM); with Streptococcus pneumoniae [5] it was 0.02 µg/mL (≈ 0.0257 µM). Besides, the MIC with Haemophilus influenzae [6] came to 1.2 µg/mL (≈ 1.54 µM); in the assay on Escherichia coli, 40 µg/mL (≈ 51.3 µM); against Haemophilus influenzae [7], 1.2 µg/mL (≈ 1.54 µM); in the assay on Staphylococcus aureus [8], 10 µg/mL (≈ 12.8 µM); against Streptococcus pneumoniae [9] it was 2.5 µg/mL (≈ 3.21 µM).
As for `CC[C@H]1OC(=O)[C@H](C)C(=O)[C@H](C)[C@@H](O[C@@H]2O[C@H](C)C[C@H](N(C)C)[C@H]2O)[C@](C)(OC)C[C@@H](C)/C(=N\OCCN2CCCC2)[C@H](C)[C@@H](O)[C@]1(C)O`, the MIC in the assay with Staphylococcus aureus [1] was found to be 2.5 µg/mL (≈ 3.57 µM); against Streptococcus pneumoniae [2] it was 40 µg/mL (≈ 57.1 µM); with Staphylococcus aureus [3] it was 0.6 µg/mL (≈ 0.857 µM); in assay [4], 0.6 µg/mL (≈ 0.857 µM); in the assay on Streptococcus pyogenes, 0.15 µg/mL (≈ 0.214 µM); in the assay on Streptococcus pneumoniae [5], 20 µg/mL (≈ 28.6 µM). The MIC was 40 µg/mL (≈ 57.1 µM) against Haemophilus influenzae [6]; 40 µg/mL (≈ 57.1 µM) with Escherichia coli; 20 µg/mL (≈ 28.6 µM) with Haemophilus influenzae [7]; 40 µg/mL (≈ 57.1 µM) in the assay with Staphylococcus aureus [8]; 20 µg/mL (≈ 28.6 µM) against Streptococcus pneumoniae [9].
